# Screening results from PubChem.
# Compounds with a hit are over-represented: about 2.4% of the library has one in this group of screens.
# Autophagy mod: alters autophagy in cells; MEF GFP-LC3 puncta imaging; test concentration mostly 10 µM; calls only at 10 µM (by protocol); AID 463193; hit rate 0.98% among 190,000;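 active = percentage of spot-positive cells more than 3 SD above its plate mean, without a fluorescence outlier flag or 80% toxicity; inconclusive = no clear call, values can overlap the other calls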;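 also: spot-positive cell cutoff set from DMSO-treated cells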
# Dynein cargo inh: dynein cargo transport inhibition; z-score, hits read low; hit rate 0.47% among 220,000; 3617.4 mouse cells, GR-EGFP nuclear translocation imaging; test concentration mostly 20 µM; stimulated with dexamethasone, 1 µM; active compounds read low; AID 1381;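 active = plate z-score of nuclear minus cytoplasmic receptor signal below a set negative limit, without overly bright fluorescence or cell loss, cut at about -3.5 in these data, passing the limit was not always enough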;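 also: z-score of nuclear minus cytoplasmic ring GR-EGFP intensity difference per well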
#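 Also added: dexamethasone, 1.0 µM final. Medium: tet-free, stripped-serum medium. Detection: fixed, Hoechst-stained cells imaged at 10x for EGFP. Read-out: nuclear-to-cytoplasmic GR-EGFP distribution per well. Times: induction 48 h, compound 1 h, agonist 30 min.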
# Hck-Nef inh: blocks Nef-activated human Hck kinase. P08631. Recombinant Hck-YEEI plus Nef, Z-Lyte FRET kinase assay. inhibition, % at 20 µM. hit rate 0.68% among 220,000. AID 463187;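 active = Hck-Nef kinase inhibition above about 50%, limit read from the data; inactive = inhibition below that limit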;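 also: 0% = DMSO with Hck plus Nef and 100% = Hck alone without Nef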
# Target sequence (P08631 whole entry, looked up): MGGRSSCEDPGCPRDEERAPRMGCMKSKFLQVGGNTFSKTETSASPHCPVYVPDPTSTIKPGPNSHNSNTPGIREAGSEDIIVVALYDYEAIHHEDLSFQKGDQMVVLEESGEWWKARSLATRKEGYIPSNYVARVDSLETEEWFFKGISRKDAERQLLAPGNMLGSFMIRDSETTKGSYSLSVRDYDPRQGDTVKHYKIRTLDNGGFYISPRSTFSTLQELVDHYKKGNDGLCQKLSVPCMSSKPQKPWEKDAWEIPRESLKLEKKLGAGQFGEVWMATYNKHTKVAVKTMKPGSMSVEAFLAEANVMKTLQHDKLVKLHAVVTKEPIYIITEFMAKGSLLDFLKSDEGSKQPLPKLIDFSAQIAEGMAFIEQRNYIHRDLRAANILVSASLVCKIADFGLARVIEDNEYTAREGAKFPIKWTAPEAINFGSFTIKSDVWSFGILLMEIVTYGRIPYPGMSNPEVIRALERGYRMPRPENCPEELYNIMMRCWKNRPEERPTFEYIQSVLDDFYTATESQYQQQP
# MDM2 E3 inh: Mdm2 E3 ligase (human) inhibition | cell-based MDM2 ubiquitination luciferase reporter, 2 h; 0 = plate control, 100 = twice control, blank-subtracted | Q00987 | signal enhancement, % at 5 µM | hit rate 0.11% among 210,000;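 active = signal enhancement of 30% or more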;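 also: luminescence tracks abundance of the self-degrading MDM2-luciferase fusion protein; higher signal means inhibition of MDM2 E3 ligase activity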
#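 Assay system: mammalian cells stably expressing self-ubiquitinating, self-degrading MDM2 E3–luciferase fusion. Quantity: 2000 cells in each well. Medium: DMEM culture medium. Compound dosing: single-point 5 µM. Timing: cell settling 4 h, compound treatment 2 h, both 37 °C. Technique: luciferase luminescence. Read-out basis: percent signal gain over controls, blank-subtracted. Benchmarks: plate controls and plate blanks.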
# TNF necrop inh: inhibitors of TNF-alpha induced necroptosis in Jurkat FADD-/- cells | Jurkat FADD-/- TNF necroptosis rescue, ATP luminescence, 24 h; 0 = TNF only, 100 = no-TNF cells | activation (protection from cell death), % at 10 µM | hit rate 0.068% among 220,000 | AID 463075;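 active = activation, meaning protection from cell death, of at least 50% relative to plate controls; inactive = activation below 50%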;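 also: necroptosis triggered by 40 ng/mL TNF-alpha added together with compound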
# zVAD death inh: L929 zVAD cell death inhibition | viability rescue, % at 10 µM | L929 zVAD necroptosis rescue, ATP luminescence, 24 h; with zVAD 60 µM | hit rate 0.38% among 220,000 | AID 1377;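 active = activation, scaled between plate controls, above about 75%, limit read from the data; inactive = activation under that limit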;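 also: 0% = zVAD with DMSO and 100% = DMSO alone without zVAD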
# Dynein confirm: dynein cargo transport inhibition, confirmation | shares compounds with Dynein cargo inh | 3617.4 GR-EGFP nuclear translocation imaging, dexamethasone-induced | calls only at 20 µM | hit rate 69% among 1,000;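 active = inhibition of receptor movement into the nucleus at or above a set limit in both runs, with normal cell brightness and cell count; inconclusive = limit reached in only one run, brightness and count normal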;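 also: dexamethasone at 1 µM final in well for 30 min; nuclear minus cytoplasmic GR-EGFP mean intensity difference in channel 2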
# The depositor's hits bear a star; i = inactive; ? = inconclusive; nt = no result shown; + = active, no number.
SMILES,Autophagy mod,Dynein cargo inh,Hck-Nef inh,MDM2 E3 inh,TNF necrop inh,zVAD death inh,Dynein confirm
COc1ccc(C(=O)c2sc3nc(C)cc(-c4cccs4)c3c2N)cc1,+,-7.8,-7.8,6.9,2.6,1.8,?
Cc1c(NC(=O)c2ccc3c(c2)C(=O)N(Cc2ccco2)C3=O)cccc1C(=O)O,i,0.00835,23.3,-3.8,0.1,7.4,nt
COc1ccc(-n2c(C)cc(C(=O)CCl)c2C)cc1,+,-3.84*,34.7,-29.4,-13.0,-2.5,+
O=C1/C(=C/c2ccc(N3CCOCC3)o2)SC(=Nc2ccccc2)N1CCc1c[nH]c2ccccc12,+,-6.96,-1.7,19.2,-21.4,1.6,+
CCOc1ccc(N2C(=O)CC(Sc3n[nH]c(-c4ccccc4)n3)C2=O)cc1 (configuration not stated),i,-5.18*,22.9,-8.0,-0.9,5.0,i
CCOC(=O)c1c(C)oc2c(F)c(F)c(F)c(F)c2c1=O,i,-4.59*,0.6,-16.4,-18.6,20.4,+
CCOC(=O)c1sc2nc3c(SCCC#N)cc(C(=O)c4cc(F)ccc4O)cn3c(=O)c2c1C,i,-0.221,4.3,1.0,0.2,-0.8,nt
O=C(Nc1ccc(N2CCCC2)c(Cl)c1)c1ccc([N+](=O)[O-])o1,i,-3.97*,9.0,-11.9,-11.7,-0.4,+
CCOC(=O)c1cc(COc2cc(Cl)cc(Cl)c2)on1,nt,-0.05,3.2,-11.0,-0.9,-0.1,nt
O=C(Nc1ccc(OCC(=O)N2CCOCC2)cc1)Nc1cccc(Cl)c1,i,-0.16,20.1,14.4,1.8,71.1,nt
CCC(=O)N1CCN(c2ccc(NC(=O)c3ccc([N+](=O)[O-])o3)cc2)CC1,i,-4.04*,3.6,-23.0,-8.2,50.4,+
COc1cccc(C2C([N+](=O)[O-])=C(N)Oc3cc(C)oc(=O)c32)c1 (configuration not stated),nt,-0.533,24.5,0.0,0.1,-0.3,nt
COc1ccc(N2C(=O)CC(Sc3n[nH]c(-c4ccccc4)n3)C2=O)cc1 (configuration not stated),nt,-0.338,-48.4,-14.2,-6.6,-0.1,nt
COc1cccc2c1OC[C@@H](CO)[C@H]2N(C)C(=O)Nc1ccc(Cl)cc1Cl,i,nt,0.2,-11.8,-9.2,-0.2,nt
N#C/C(=C/c1ccc(N2CCOCC2)o1)c1ccc(Cl)cc1,+,-9.13,-1.7,6.2,-5.3,0.8,i
COc1ccc(-c2nc3c(-c4ccc(Cl)cc4)cnn3cc2C)cc1F,i,1.63,-16.3,-8.7,11.2,0.8,nt
Cc1ccc(-n2nnnc2CCl)cc1,i,-6.09*,15.6,2.8,-5.9,-0.4,+
Cc1ccc2nc3sc(C(=O)Nc4c(C)[nH]c(=O)[nH]c4=O)c(N)c3cc2c1,i,-0.406,2.1,-16.9,-0.1,0.5,nt
COc1cc(C)nc(NC(=S)N(C)C(=O)c2ccccc2)n1,nt,1.57,11.0,-10.4,-2.3,1.1,nt
CC(C)(C)C(=O)Cn1ncc(Br)c(Br)c1=O,i,-4.37*,-1.2,-5.3,-14.9,62.0,+
O=C(/C=C\c1ccccc1OC(=O)c1ccccc1F)c1cc2ccccc2o1,i,-4.69*,13.7,-13.7,-0.9,1.5,+
O=C(Nc1ccc(Cl)cc1)c1csc(Cc2ccccc2)n1,i,-0.334,18.7,-10.2,0.2,4.1,nt
CNC(=O)c1nnsc1S(=O)(=O)c1ccc(Cl)cc1,i,-4.01*,14.5,-27.2,-19.3,-0.8,+
CCCC(C)NC(=S)Nc1cc(C)cc(C)c1 (configuration not stated),i,1.11,-7.5,-6.7,-10.5,0.4,nt
Cc1cc(-c2cccs2)c2c(N)c(C(=O)c3ccc4c(c3)OCO4)sc2n1,+,-11.4,-1.1,-6.3,2.8,1.0,?
O=C(CC1Sc2ncnn2C1=O)Nc1ccc(Cl)cc1 (configuration not stated),i,-3.61*,17.9,-3.8,0.7,40.1,i
O=C(CS(=O)(=O)c1ccc(Cl)cc1)NCCS(=O)(=O)c1ccc(Cl)cc1,i,0.797,21.1,-0.9,0.7,-0.1,nt
CC(O)CNc1nc2ccccc2n1CC(=O)NC12CC3CC(CC(C3)C1)C2 (configuration not stated),i,-0.736,25.6,-24.2,2.7,6.7,nt
